An excerpt weighted towards active compounds, which were near 4.6% of everything screened.
Pemphigus Ab inh = blocks pemphigus antibody binding to human desmoglein-3; P32926; DSG3-coupled beads, scFv-anti-DSG3-GFP binding, flow cytometry; hits give low values; binding (percent of control), % at 10 µM; 310,000 compounds, 0.48% hits;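 active = binding more than 3 SD below its plate's average and above zero; inconclusive = below that plate limit but binding exactly zero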;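 note: hits lower antibody fragment binding to DSG3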
PolyA inh = yeast polyadenylation inhibition | activity score, % at 12 µM | S. cerevisiae SKY197-pL101 polyadenylation reporter, beta-gal luminescence; efflux-impaired pdr1/pdr3 knockout yeast; score 100 = 6 SD above DMSO | 300,000 compounds, 0.02% hits | AID 1875;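 active = lowest replicate activity score at least 50, where 100 means six control SD above control mean; inconclusive = lowest score under 50 but half or more replicates reach 50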;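 note: yeast exposed to compound for 9 h at 30 °C; higher score means more reporter readthrough which indicates perturbed polyadenylation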
Arrestin-AP2 inh = inhibitors of human beta-arrestin and AP2 interaction; FITC-arrestin peptide / GST-AP2 beads, flow cytometry; AP2 beta2 appendage carries R879A mutation; inhibition, % at 10 µM; 340,000 compounds, 0.31% hits; AID 504490;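 active = inhibition above a set limit, near 3 SD of compounds lacking own fluorescence, cut at about 54% in these data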;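 note: plate controls were DMSO wells for no effect and 5 µM unlabelled arrestin peptide for full effect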
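Material – GST-tagged AP2 beta2-adaptin appendage (R879A) on 4 µm glutathione beads · Probe or stimulus – fluorescein-tagged arrestin peptide at 50 nM final · Timing – 12 min plus 1 h, RT · Detection – bead flow cytometry, FITC channel · Read-out basis – inhibition as reduced fluorescein signal on beads, percent · Medium – PBS plus Tween 20 (0.05%) and BSA (0.1%)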
NALP3 yeast inh = NALP3 inhibition in yeast. Yeast reconstituted NLRP3/ASC/caspase-1, beta-gal luminescence, 24 h. inhibition, % at 10 µM. 330,000 compounds, 0.39% hits. AID 2825;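 active = inhibition of 50% or more; inactive = inhibition below 50%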;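 note: plate controls were induced DMSO wells for no effect and uninduced yeast grown without galactose for full effect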
NALP1 inh = NALP1 inhibition | AID 2071 | S. cerevisiae NALP1/ASC/caspase-1 growth, X-gal OD620, 72 h | 280,000 compounds, 0.61% hits | inhibition, % at 10 µM; in the data active = inhibition mostly above about 24%, no sharp cut-off; inactive = mostly below about 32%
ALR inh = inhibitors of human sulfhydryl oxidase ALR; inhibition, % (no concentration beside the values); 290,000 compounds, 3.8% hits; P55789; purified ALR, DTT oxidation, H2O2 HRP-luminol luminescence;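 active = mean replicate inhibition above about 79%, with every replicate also reaching it, limit read from the data; inconclusive = only one of the two criteria met; inactive = mean below limit and not every replicate reaching it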
Target sequence (P55789 whole entry, looked up): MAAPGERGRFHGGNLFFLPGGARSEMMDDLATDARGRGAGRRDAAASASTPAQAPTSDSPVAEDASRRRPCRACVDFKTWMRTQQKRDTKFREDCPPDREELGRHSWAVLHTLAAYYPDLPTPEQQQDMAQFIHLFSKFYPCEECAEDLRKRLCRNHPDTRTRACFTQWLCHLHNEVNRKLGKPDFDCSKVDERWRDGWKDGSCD
NALP3 confirm = NALP3 inhibition confirmation in yeast; inhibition, % at 10 µM; AID 435006; 1,300 compounds, 81% hits; yeast expressing human NALP3, luminescence; shares compounds with NALP3 yeast inh; in the data active = inhibition above about 48%
Casp1 ASC ctr = caspase-1-ASC yeast counter-screen hit; 1,000 compounds, 66% hits; shares compounds with NALP3 yeast inh; yeast expressing Caspase-1-ASC, luminescence counter screen; inhibition, % at 10 µM
NALP3 yeast rt = retest-confirmed inhibitor of NALP3 in yeast | shares compounds with NALP3 yeast inh | yeast expressing human NALP3, luminescence read-out | inhibition, % at 10 µM | 1,000 compounds, 53% hits | AID 488794
An asterisk follows results filed as active; ? = inconclusive; / = not tested or not shown. Cut-off read from the data, not from the text of the source, unless noted: active = inhibition above about 50%; inactive = the rest.

SMILES | Pemphigus Ab inh | PolyA inh | Arrestin-AP2 inh | NALP3 yeast inh | NALP1 inh | ALR inh | NALP3 confirm | Casp1 ASC ctr | NALP3 yeast rt
CN1C/C(=C/c2cccnc2)C(=O)/C(=C/c2cccnc2)C1 | 97 | / | 1 | / | / | 3 | / | / | /
CCc1cc(CNC(=O)CC2C(=O)NCCN2Cc2cccc(OC)c2)on1 (stereo unspecified) | 113 | -5 | -4 | 14 | -3 | -16 | / | / | /
O=C(CSc1nnc(CCCO)n1-c1ccccc1)Nc1nccs1 | 107 | 9 | -5 | -9 | -9 | -6 | / | / | /
COc1ccc(C2N=C(c3ccccc3)NO2)cc1OC (stereo unspecified) | 115 | 24 | 8 | 16 | 14 | -16 | / | / | /
O=C1NN=C2CCCCCCCCCCC12 (stereo unspecified) | 106 | / | / | / | / | / | / | / | /
C=CCNc1nc(Cl)nc(NCc2ccco2)n1 | 101 | 3 | 7 | 15 | 6 | 37 | / | / | /
CCc1cc(C(=O)Nc2ccccc2N2CCOCC2)sc1C | 109 | / | -11 | 51* | / | -31 | 53* | 34 | 42
N#Cc1cccc(S(=O)(=O)NCC(=O)OCC(=O)NCc2ccccc2)c1 | / | / | 19 | 15 | / | / | / | / | /
O=c1c2cc(F)ccc2[nH]c(=S)n1Cc1ccc(F)cc1 | 104 | -40 | 34 | -13 | -7 | / | / | / | /
COc1ccc(N2CCN(C(=O)CCc3nnc4ccc(N5CCCC5)nn34)CC2)cc1 | / | 13 | -1 | 9 | 7 | ? | / | / | /
c1ccc(-c2ccc(-c3ccccn3)s2)nc1 | 113 | -22 | 11 | 52* | 21 | -3 | 56* | 50 | 24
COc1ccc(C)cc1NC(=O)c1ccc2c(O)c(S(=O)(=O)c3ccccc3)c(=O)[nH]c2c1 | 106 | -9 | 8 | -2 | 6 | 2 | / | / | /
C[C@H](CO)N1C[C@H](C)[C@@H](CN(C)S(=O)(=O)c2ccc(Oc3ccccc3)nc2)OCc2cn(nn2)CCCC1=O | 96 | / | / | / | / | / | / | / | /
COc1cc(OC)cc(C(=O)OCC(=O)NC2CCCCCCC2)c1 | 98 | / | / | / | / | / | / | / | /
COc1ccc(CNC(=O)CN(Cc2ccc(C)cc2)C(=O)c2csnn2)cc1 | / | 12 | -5 | 10 | 8 | -3 | / | / | /
O=C(Nc1ccc([N+](=O)[O-])cc1Cl)c1cc(Cl)ccc1O | 93 | / | 0 | 96* | / | -5 | 99* | 100* | 97*
N#C/C(=N\Nc1ccc(Cl)cc1)C(=O)c1ccsc1 | 102 | -33 | 1 | 55* | 14 | ? | 35 | / | /
CCOC(=O)CSc1nnc2n(C3CCCCC3)c(=O)c3c4c(sc3n12)CCCC4 | 120 | -3 | 7 | 7 | 13 | -1 | / | / | /
O=C(COc1ccc(F)cc1)Nc1cc(Cl)ccc1-n1cncn1 | 100 | 8 | 2 | 63* | / | 7 | 70* | 56* | 49
O=C(COc1ncnc2ccccc12)c1ccc2c(c1)OCCO2 | 98 | -8 | -3 | 53* | -19 | -3 | 69* | 44 | 45
COc1ccc(NC(=O)C2CC(=O)N(c3ccccc3F)C2)cc1S(=O)(=O)N1CCCCC1 (stereo unspecified) | 103 | / | / | / | / | / | / | / | /
O=C(NC1CC1)c1cc2c(s1)-c1ccccc1OC2 | 101 | 1 | -2 | 60* | 34* | -5 | 74* | 57* | 50
CN1C(=O)c2cccc(NC(=O)Cc3ccccc3)c2C1=O | 105 | -2 | 8 | 50* | 28 | 0 | 50* | 60* | 36
COc1ccc(OC)c(C(C[N+](=O)[O-])c2c(C)cc3ccccn23)c1 (stereo unspecified) | 103 | -6 | 17 | 64* | 27 | -5 | 44 | 67* | 37
Cc1ccccc1OCc1nc(C#N)c(N2CCCC2)o1 | 102 | -19 | 1 | 71* | 2 | 1 | 81* | 83* | 71*
SMILES | Pemphigus Ab inh | PolyA inh | Arrestin-AP2 inh | NALP3 yeast inh | NALP1 inh | ALR inh | NALP3 confirm | Casp1 ASC ctr | NALP3 yeast rt
c1ccc(N2CCN(c3nc4cc5c(cc4s3)OCO5)CC2)cc1 | 96 | -3 | 3 | 21 | 37 | / | / | / | /
CCOC(=O)c1ccc2c(c1)NCc1cccc(OC)c1O2 | 94 | 20 | -12 | 54* | 19 | 1 | 63* | 46 | 42
O=C1/C(=C/c2ccc(N3CCOCC3)o2)SC(=Nc2ccccc2)N1CCc1c[nH]c2ccccc12 | 215 | 12 | -16 | 68* | 8 | -26 | 77* | / | /
N#Cc1nc(COc2cccc(Cl)c2)oc1N1CCCC1 | 95 | 6 | -6 | 51* | 23 | -5 | 65* | 55* | 44
CSc1ccc(-c2cc(=O)c3ccccc3o2)cc1 | 88 | -33 | -2 | 62* | 35 | 2 | 63* | 53* | 62*
COCc1cc(N2CCOCC2)nc(SCc2ccc(Cl)cc2)n1 | 101 | -24 | 2 | 58* | 18 | 32 | 47* | 68* | 43
O=S(=O)(c1ccc(N2CCCC2)cc1)C(F)(F)F | 95 | -21 | 0 | 56* | -12 | -2 | 59* | 59* | 46
COc1ccc(N2CCN(C(=O)COC(=O)CNC(=O)c3cccc(OC(F)F)c3)CC2)cc1 | ? | / | -6 | 5 | / | 46 | / | / | /
COc1ccc2nc(SCC(=O)NC3CCCCC3)[nH]c2c1 | / | 4 | 23 | 12 | 4 | 53 | / | / | /
O=c1c(C(c2ccc(O)cc2)c2c(O)nc3n(c2=O)CCS3)c(O)nc2n1CCS2 | 108 | -13 | 10 | 9 | 1 | / | / | / | /
O=C(CCCn1c(=S)[nH]c2cc3c(cc2c1=O)OCO3)NCc1ccccc1Cl | 96 | 25 | -6 | 17 | -3 | 0 | / | / | /
COc1ccc(-c2csc(NC(=O)c3ccc(C(C)(C)C)cc3)c2C(=O)O)cc1 | 107 | -14 | 5 | 87* | / | 60 | 86* | 95* | 86*
O=C(Nc1ccc(-c2nc3ccccc3o2)cc1)C1CCCO1 (stereo unspecified) | 100 | -33 | -4 | 55* | 8 | -3 | 72* | 60* | 41
CN(CCc1ccccc1)C(=O)c1ccc(NC(=O)Cc2ccc(NC(=O)C3CCN(C(=O)c4ccccc4)CC3)cc2)cc1 | 102 | / | 3 | / | / | / | / | / | /
Cn1c(Cl)c(C(=O)Nc2ccccc2)c2ccccc21 | 97 | / | -48 | 60* | 0 | -4 | 82* | 56* | 51*
CCc1ccc(OCC(=O)NCc2ccco2)c(Br)c1 | 81 | -14 | 3 | 51* | 18 | / | 46 | 44 | 46
COc1cccc(-c2nc(NCc3ccccc3)c3ccccc3n2)c1O | 98 | -45 | -12 | 15 | 3 | / | / | / | /
Cc1ccc2c(c1)C1C=CCC1C(C(=O)O)N2 (stereo unspecified) | / | -29 | / | / | 19 | 0 | / | / | /
CC(=O)c1cccc(NC(=O)CSc2ccc(-c3ccco3)nn2)c1 | 113 | 15 | 6 | 19 | 1 | 64 | / | / | /
